According to paper PMC7425423 (Brain Communications, 2020):

Test system: T98G, U87MG and E98
Assay: Viability after Gefitinib
Format: cell-based, human
Conditions: 72 hours, 10 µM
Outline: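 Cells were seeded at 3–5 × 10³/well in 96-well plates and allowed to attach. After 24 h the test compound was added, and viability was read at 72 h by CellTiter-Glo luminescence, normalized as % of control. U87MG and E98 were grown in DMEM and T98G in Eagle MEM, each with 10% heat-inactivated FBS, at 37°C and 5% CO2.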

SMILES: COc1cc2ncnc(Nc3ccc(F)c(Cl)c3)c2cc1OCCCN1CCOCC1 [Gefitinib]
- sensitivity of cell lines (viability): resistance
